MPTP block: permeability transition pore inhibition; isolated mouse mitochondria, Ca2+ swelling absorbance, 30 min; inhibition, % at 10 µM; 360,000 compounds, 1.4% hits; AID 602449;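 active = inhibition of 50% or more, scaled per plate between neutral and stimulator controls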;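 note: 0% = DMSO wells given calcium and 100% = 1 mM EGTA wells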
SMARCA2 activ: SMARCA2 function activation, primary screen; 370,000 compounds, 1% hits; MG213 cells, MMTV-luciferase reporter, dexamethasone, overnight; activation, % at 9.1 µM; AID 652017; in the data active = activation above about 7.8%;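 note: 0% = vehicle wells and 100% = reference activator wells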
MC4R barr agon: activates human MC4R beta-arrestin recruitment; activation, % at 8.9 µM; 360,000 compounds, 0.98% hits; U2OS MC4R beta-arrestin complementation, luminescence; percent of melanotan II response, DMSO zero; P32245;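 active = activation above a per-plate cutoff, the mean activation of sample wells on that plate plus 3 SD, cut at about 8% in these data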
Target sequence (P32245 whole entry, looked up): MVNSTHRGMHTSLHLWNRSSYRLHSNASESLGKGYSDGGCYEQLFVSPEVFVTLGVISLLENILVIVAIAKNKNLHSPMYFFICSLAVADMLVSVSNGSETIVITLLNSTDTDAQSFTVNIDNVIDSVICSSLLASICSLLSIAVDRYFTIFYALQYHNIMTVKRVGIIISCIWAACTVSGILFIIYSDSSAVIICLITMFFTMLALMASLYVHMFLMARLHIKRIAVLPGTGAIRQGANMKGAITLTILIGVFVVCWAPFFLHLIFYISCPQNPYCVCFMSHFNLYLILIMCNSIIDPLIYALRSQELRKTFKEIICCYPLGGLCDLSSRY
ATG4B inhibitor: blocks human ATG4B protease cleavage of LC3 substrate; ATG4B cleavage of LC3-PLA2, NBD-HPC fluorescence, 1 h; Q9Y4P1; inhibition, % at 8.33 µM; 340,000 compounds, 0.51% hits; in the data active = inhibition above about 40%
MC4R antag cAMP: blocks human MC4R cAMP signaling; P32245; MC4R-expressing cells, MTII-stimulated cAMP, LANCE TR-FRET; inhibition, % at 6.5 µM; 360,000 compounds, 0.48% hits; AID 540295;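 active = inhibition above its plate's cutoff, the mean of tested wells on that plate plus 3 SD, cut at about 29% in these data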;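 note: 0% = Melanotan II alone and 100% = Melanotan II plus saturating MCL0020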
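System: U2OS cells stably expressing human melanocortin 4 receptor (MC4R). Reagent: Melanotan II challenge after compound preincubation. Doses: 6.5 µM. Times: 30-min compound, 1-h challenge, 1-h detection, room temperature. Measured by: TR-FRET with Eu-cAMP and labeled anti-cAMP, 671 nm. Replicates: singlicate.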
MPTP counter: mitochondrial membrane potential, counter-screen. shares compounds with MPTP block. isolated mitochondria, Rhodamine 123 fluorescence. inhibition, % at 10 µM. 5,000 compounds, 78% hits; in the data active = inhibition above about 22%;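 note: 0% = DMSO vehicle and 100% = positive control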
MPTP abs DR: dose response confirmation of mitochondrial permeability transition pore inhibitors; AID 651561; shares compounds with MPTP block; 780 compounds, 58% hits; IC50, µM; isolated mitochondria swelling, absorbance; in the data active = IC50 below about 20 µM
MPTP counter DR: active in counter-screen for permeability transition pore inhibitors; shares compounds with MPTP block; isolated mitochondria counterscreen, fluorescence read-out; IC50, µM; 780 compounds, 49% hits; AID 651564; in the data active = IC50 below about 80 µM
Numbers without * were called inactive; x = no result shown; ! = repeats disagree. Most compounds without a hit are left out; they make up all but 4.1% or so of the library.

SMILES	MPTP block	SMARCA2 activ	MC4R barr agon	ATG4B inhibitor	MC4R antag cAMP	MPTP counter	others
Cc1ccc(/C=N/N2C(=S)SC(C)(C)C2N(O)C(=O)Nc2ccc([N+](=O)[O-])cc2)cc1 (stereo unspecified)	91*	-3	7	-4	-3	87*
COc1ccc(C(=O)Nc2ccc(C(=O)c3ccccc3)cc2)cc1	62*	-5	1	-11	-1	41*
Cc1cc(Br)c2nc(-c3ccc(F)cc3)c(Cc3cccc(Cl)c3)n2c1	x	-4	x	x	x	x
C[C@H](CO)N1C[C@H](C)[C@@H](CN(C)C(=O)Nc2ccc(C(F)(F)F)cc2)Oc2c(NC(=O)Nc3ccc4c(c3)OCO4)cccc2C1=O	-2	0	-1	-10	17	x
CCOC(=O)c1sc(=S)n(C)c1NC(=O)c1cccc(Br)c1	51*	-3	2	-3	14	76*
COc1cccc(NC(=S)NC2CC(C)CC(C)(C)C2)c1 (stereo unspecified)	64*	-5	7	x	12	93*
O=C(Cc1sc(-c2ccccc2)nc1-c1ccccc1)Nc1ccc(Cl)cc1	69*	0	7	-1	7	6	MPTP abs DR=12*;MPTP counter DR=<2.5*
O=C(c1ccccc1)N1CCC2CCN(CCc3ccccc3)CC21 (stereo unspecified)	x	-4	x	x	x	x
O=C(Nc1ccccc1)Nc1cccc2ccccc12	71*	0	1	0	6	75*
CCCCNS(=O)(=O)c1ccc(NC(=O)C(Sc2ccccc2)c2ccccc2)cc1 (stereo unspecified)	76*	-1	3	-2	20	68*
COc1cccc(-c2ccc3c(c2)[C@@H]2C[C@H]4[C@@H](CN2CC3)[C@H](C)ON4C)c1	x	-4	x	x	x	x
CC(O)CNCCCOc1ccc(Cl)cc1C(C)(C)C (stereo unspecified)	74*	-5	8	-8	0	-17	MPTP abs DR=5*;MPTP counter DR=>80
O=S(=O)(Nc1nc2ccccc2nc1Nc1cccc(S(=O)(=O)N2CCCCC2)c1)c1ccccc1	55*	-1	8.5*	32	13	44*
Fc1ccc(NC(=S)Nc2cccnc2)cc1Cl	101*	2	0	22	21	92*
NCCCCc1ccc2ccc3cccc4ccc1c2c34	89*	-1	1	6	0	-15	MPTP abs DR=6.2*;MPTP counter DR=53*
Cc1cccn2c(=O)c3cc(C(=O)NCc4ccco4)c(=N)n(C4CCCCC4)c3nc12	1	x	3	18	15	x
CCc1nc(SCc2ccc(OCC(C)C)cc2)n[nH]1	86*	-2	0	-1	13	67*
CCCCNC(=O)NC1CCN(CC(=O)Nc2ccc3c(c2)OCCO3)CC1	x	-5	x	x	x	x
COC(=O)[C@]12CCCCC=C1N(CCc1ccc(OC)c(OC)c1)C(=O)[C@H](CC(=O)NCCc1ccccc1OC)C2	-1	-2	x	x	x	x
COC(=O)/C=C1\SC(=Nc2ccc(OC)cc2)NC1=O	-1	1	-3	0	12	x
COC(=O)Cn1cnc2c(NC(=O)c3ccccc3)ncnc21	x	4	x	x	x	x
COc1ccc(OC)c(NC(=O)CSc2ncnc3c2cnn3-c2ccccc2Cl)c1	84*	x	0	-4	19	82*
CCN(CC)CCCNC(=O)c1cc(-c2ccc(Cl)c(Cl)c2)on1	79*	x	2	8	5	-5
CCCn1cc(C(=O)Nc2ccc(Oc3cccnc3)cc2)c2ccccc21	x	0	x	x	x	x
Cc1nn(-c2ccccc2)nc1C(=O)Nc1nnc(C(F)(F)F)s1	73*	-5	2	7	2	79*
Cc1ncoc1C(=O)NC1CCCc2c1cnn2-c1ccc(C(C)(C)C)cc1 (stereo unspecified)	79*	-5	-2	-4	8	94*
